Results taken from ChEMBL document CHEMBL1122094, “Novel orally active inhibitors of passive cutaneous anaphylaxis in rats: N-[2-(4-pyridinyl)-4-pyrimidinyl]ureas and dialkyl [[[2-(4-pyridinyl)-4-pyrimidinyl]amino]methylene]malonates” (1982).

Assays:
[1] = organism: Rattus norvegicus; assay: Antiallergic potency against IgE-mediated passive cutaneous anaphylaxis (PCA) in rats; type: functional
In short: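 Multiple-dose oral tests were run alongside aminophylline in female Sprague–Dawley rats (90–125 g). Bluing diameters were recorded 30 min after challenge, and activity was taken as the rightward shift of the antibody dose-response curve.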

[2] = organism: Rattus norvegicus; assay: Antiallergic activity against IgE-mediated passive cutaneous anaphylaxis (PCA) in rats; type: functional
In short: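 Female Sprague–Dawley rats (90–125 g), fasted overnight, were sensitized with id injections of graded concentrations of IgE against egg albumin. Compound was given orally at 100 mg (base)/kg in 0.5% gum tragacanth to 4 rats, 1 h before challenge. Skin bluing diameters were read 30 min later, and the shift of the antibody dose-response curve to the right was expressed in multiples of antibody concentration.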

Row | SMILES | Potency [1] | PCA shift [2]
1 | CCNC(=O)Nc1ccnc(-c2cccnc2)n1 | 4.8 | >10
2 | CC(=O)C(=CNc1ccnc(-c2ccncc2)n1)C(C)=O |  | 5.6
3 | COC(=O)C(/C=N/c1ccnc(-c2cccnc2)n1)=C(\O)OC | 2.9 | >10
4 | CCO/C(O)=C(\C=N\c1ccnc(-c2ccncc2)n1)C(C)=O |  | 2.9
5 | CCOC(=O)C(/C=N/c1ccnc(-c2cccnc2)n1)=C(\O)OCC | 0.8 | >10
6 | CN(C(=O)NC(C)(C)C)c1ccnc(-c2ccncc2)n1 |  | 4
7 | CC(C)(C)C(=O)Nc1ccnc(-c2ccncc2)n1 |  | 4.2
8 | CC(C)CC(=O)Nc1ccnc(-c2ccncc2)n1 |  | 5
9 | CCCCNC(=O)Nc1ccnc(-c2ccncc2)n1 | 2.4 | >10
10 | CC1(C)OC(=O)C(/C=N/c2ccnc(-c3ccncc3)n2)=C(O)O1 |  | 2.2
11 | CN(C)c1ccnc(-c2ccncc2)n1 |  | 1.5
12 | Cc1cc(O)nc(-c2ccncc2)n1 |  | 2.8
13 | Cc1cnc(-c2ccncc2)nc1NC(=O)NC(C)(C)C |  | 3.5
14 | Nc1ccnc(-c2cc[n+]([O-])cc2)n1 |  | 3.8
15 | CCNc1ccnc(-c2ccncc2)n1 |  | 8.4
16 | NC(=O)Nc1ccnc(-c2ccncc2)n1 |  | 4.8
17 | CCCCOC(=O)Nc1ccnc(-c2ccncc2)n1 |  | 3
18 | Nc1ccnc(-c2cccnc2)n1 |  | 4.2
19 | CCCNC(=O)Nc1ccnc(-c2ccncc2)n1 |  | >10
20 | CC(C)(C)NC(=O)Nc1ccnc(-c2ccccn2)n1 |  | 4.5

Row | SMILES | Potency [1] | PCA shift [2]
21 | CC(=O)Nc1ccnc(-c2ccncc2)n1 |  | 1.7
22 | CC(C)(C)NC(=O)Nc1ccnc(-c2cccnc2)n1 |  | 5.8
23 | CCO/C(O)=C(C#N)\C=N\c1ccnc(-c2ccncc2)n1 |  | 9.4
24 | CC(C)NC(=O)Nc1ccnc(-c2ccncc2)n1 | 2.4 | >10
25 | CC(C)(C)CC(=O)Nc1ccnc(-c2ccncc2)n1 |  | 2.2
26 | CCO/C(O)=C(C#N)\C(C)=N\c1ccnc(-c2ccncc2)n1 |  | 5
27 | CCCCNc1ccnc(-c2ccncc2)n1 |  | 7.6
28 | CCNC(=O)Nc1ccnc(-c2ccncc2)n1 | 7 | >10
29 | CCCCNC(=O)Nc1ccnc(-c2cccnc2)n1 |  | 8.5
30 | CCN(CC)C(=O)Nc1ccnc(-c2ccncc2)n1 |  | 8.9
31 | CC(C)C(=O)Nc1ccnc(-c2ccncc2)n1 |  | 2.3
32 | CC(C)NC(=O)Nc1ccnc(-c2cccnc2)n1 | 1.6 | >10
33 | CC(C)(C)NC(=O)Nc1ccnc(-c2cc[n+]([O-])cc2)n1 |  | 1.5
34 | CC(C)(C)NC(=O)Nc1ccnc(-c2ccncc2)n1 | 3.9 | >10
35 | Nc1ccnc(-c2ccccn2)n1 |  | 2.5
36 | CC(C)(C)Nc1ccnc(-c2ccncc2)n1 |  | 1.5
37 | CC(C)(C)OC(=O)Nc1ccnc(-c2ccncc2)n1 |  | 1.6
38 | CCN(CC)c1cc(C)nc(-c2ccncc2)n1.Cl.Cl |  | 2.2
39 | Cc1cc(N(C)C)nc(-c2ccncc2)n1.Cl.Cl |  | 5
40 | CCCCN(C(=O)NC(C)C)c1ccnc(-c2ccncc2)n1.CS(=O)(=O)O.CS(=O)(=O)O |  | 4.2

Row | SMILES | Potency [1] | PCA shift [2]
41 | CCC(CC)NC(=O)Nc1ccnc(-c2ccncc2)n1.CS(=O)(=O)O.CS(=O)(=O)O |  | 6.4
42 | CS(=O)(=O)O.CS(=O)(=O)O.Cc1cc(NN)nc(-c2ccncc2)n1 |  | 2
43 | CC(C)NC(=O)Nc1ccnc(-c2cc[n+]([O-])cc2)n1.CS(=O)(=O)O.CS(=O)(=O)O | 1.8 | 5.4
44 | CCOC(=O)C(/C=N/c1ccnc(-c2ccccn2)n1)=C(\O)OCC.CS(=O)(=O)O |  | 4.1
45 | Cc1cc(N(CCO)CCO)nc(-c2ccncc2)n1 |  | 6.3
46 | CNC(=O)Nc1ccnc(-c2ccncc2)n1 | 3.8 | >10
47 | CC(C)(CO)NC(=O)Nc1ccnc(-c2ccncc2)n1 | 1 | >10
48 | Nc1ccnc(-c2ccncc2)n1 |  | 8.6
49 | CCOC(=O)C(/C=N/c1cc(C)nc(-c2ccncc2)n1)=C(/O)OCC |  | 7.8
50 | CCCCCC(=O)Nc1ccnc(-c2ccncc2)n1 |  | 7
51 | CC(C)(C)CNC(=O)Nc1ccnc(-c2ccncc2)n1 |  | 2.2
52 | CNc1ccnc(-c2ccncc2)n1 |  | 7.4
53 | CCOC(=O)C(/C=N/c1ccnc(-c2ccncc2)n1)=C(\O)OCC | 2.4 | >10
54 | CNc1cc(C)nc(-c2ccncc2)n1 |  | 4.9
55 | Cc1cc(Cl)nc(-c2ccncc2)n1 |  | 1.4
56 | COC(=O)C(/C=N/c1ccnc(-c2ccncc2)n1)=C(\O)OC | 5.8 | >10
57 | CC(C)Nc1ccnc(-c2ccncc2)n1 |  | 9
58 | Cc1cc(NC(=O)NC(C)(C)C)nc(-c2ccncc2)n1 |  | 3.2
59 | CC(C)NC(=O)N(C)c1ccnc(-c2ccncc2)n1 |  | >10
60 | Cc1cc(N)nc(-c2ccncc2)n1 |  | 10.2
